Converted amounts (≈) assume the structure as drawn.
Experiments:
[1] = Toxicity against brine shrimp; type: organism-based; settings: artemia, in vivo
In short: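 Brine shrimp lethality assay run in-house following a published method. The positive standard, adriamycin, was dissolved directly in sea water and tested immediately.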

A549 = test: Cytotoxicity against human A549 cells; type: functional; settings: read-out: ED50 (the source's name)
In short: (§1)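 Human tumor cell cytotoxicity run by the Purdue Cancer Center's cell culture laboratory using standard protocols, with adriamycin as the positive standard. A-549, MCF-7 and HT-29 were each tested under a separately cited protocol.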

MCF7 = test: Cytotoxicity against human MCF7 cells; type: functional; settings: read-out: ED50 (the source's name); in short: as §1
HT-29 = test: Cytotoxicity against human HT-29 cells; type: functional; settings: read-out: ED50 (the source's name); in short: as §1

Row | SMILES | LC50 [1] [mg/L] | EC50 (A549) [mg/L] | EC50 (MCF7) [mg/L] | EC50 (HT-29) [mg/L]
1 | O=C1C[C@H]2C[C@@H](O1)[C@H](O)[C@H](c1ccccc1)O2 | > 500 | 27.2 (≈ 116 µM) | 25.4 (≈ 108 µM) | 7.38 (≈ 31.5 µM)
2 | O=C1C[C@@H]2O[C@@H]([C@H](O)c3ccccc3)[C@@H](O)[C@@H]2O1 (relative stereo) | 475 (≈ 1900 µM) | 85.5 (≈ 342 µM) | 49.1 (≈ 196 µM) | > 100
3 | COc1cccc2c1C(=O)c1c(O)c3c(c(O)c1C2=O)C[C@@](O)(C(=O)CO)C[C@@H]3O[C@H]1C[C@H](N)[C@H](O)[C@H](C)O1 [DOXORUBICIN] |  | 0.00684 (≈ 0.0126 µM) | 0.0177 (≈ 0.0326 µM) | 0.00416 (≈ 0.00765 µM)
4 | O=C1C=CC[C@H]([C@H](O)[C@H](O)c2ccccc2)O1 [GONIODIOL] | > 500 | 0.122 (≈ 0.521 µM) | 8.27 (≈ 35.3 µM) | 2.45 (≈ 10.5 µM)

— ChEMBL document CHEMBL1158970, “Two new styryl lactones, 9-deoxygoniopypyrone and 7-epi-goniofufurone, from Goniothalamus giganteus” (J Nat Prod, 1991)
